Test results as given in PMC4806784 (Investigational new drugs, 2015).
Read-outs that look alike come from different tables or passages of the source.

How the values were obtained:
[1] = assay type: in vivo, human; conditions: for AUC(0-t) / Cmax / Tmax / half-life / concentration at 12 h: plasma; for concentration at 12 h: C12h
Procedure, shortened: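 Test compound was given as oral capsules with […] water after a 2-h fast, BID Q12hr, 3–6 patients per dose level. Docetaxel 60 mg/m2 was a 1-h IV infusion 2 h beforehand. […] was sampled on Cycle 1 Day 1 (predose, 0.5–24 h after dose 1) and Day 2 (predose, 0.5–44 h after dose 4). Analysis was non-compartmental, with AUC by linear-up/log-down trapezoidal method and Cmax/Tmax by inspection.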

[2] = test system: AK-A; conditions: adenosine triphosphate-competitive inhibitor; cited from earlier work
[3] = test system: human tumor cell lines and xenograft models; conditions: subset of human tumor cell lines and xenograft models; cited from earlier work

O=C(O)[C@]1(Cc2cccc(Nc3nccs3)n2)CC[C@@H](Oc2cccc(Cl)c2F)CC1 [MK-5108]
mean target trough concentration of 2 μM ([1]; Panel 2 (CT with docetaxel), any tested dose level): not achieved
dose proportionality of AUC0-12h and Cmax ([1]; following the first dose): less than dose proportionally
dose proportionality of AUC0-12h and Cmax ([1]; following the fourth dose, 100 to 1800 mg (Q12hr)): roughly dose proportionally
dose proportionality of serum concentration at 12 hours post dose (trough) ([1]; human, in vivo): roughly dose proportionally
shape of mean plasma concentration decline ([1]; human, in vivo): biphasic decline
AUC(0-t) ([1]; human, iv, 60 mg/m2, AUC0-12h, 100 mg/day, Panel 2 (CT, docetaxel 60 mg/m^2 IV), Dose 1): 7.9 ± 2 µM·h
AUC(0-t) ([1]; human, iv, 60 mg/m2, AUC0-12h, 100 mg/day, Panel 2 (CT, docetaxel 60 mg/m^2 IV), Dose 4): 10.8 ± 3.3 µM·h
AUC(0-t) ([1]; human, iv, 60 mg/m2, AUC0-12h, 150 mg/day, Panel 2 (CT, docetaxel 60 mg/m^2 IV), Dose 1): 15 ± 9.2 µM·h
AUC(0-t) ([1]; human, iv, 60 mg/m2, AUC0-12h, 150 mg/day, Panel 2 (CT, docetaxel 60 mg/m^2 IV), Dose 4): 16.4 ± 8.9 µM·h
AUC(0-t) ([1]; human, iv, 60 mg/m2, AUC0-12h, 225 mg/day, Panel 2 (CT, docetaxel 60 mg/m^2 IV), Dose 1): 18.5 ± 6.2 µM·h
AUC(0-t) ([1]; human, iv, 60 mg/m2, AUC0-12h, 225 mg/day, Panel 2 (CT, docetaxel 60 mg/m^2 IV), Dose 4): 23.4 ± 8.8 µM·h
Cmax ([1]; human, iv, 60 mg/m2, Cmax, 100 mg/day, Panel 2 (CT, docetaxel 60 mg/m^2 IV), Dose 1): 2.3 ± 1.2 µM
Cmax ([1]; human, iv, 60 mg/m2, Cmax, 100 mg/day, Panel 2 (CT, docetaxel 60 mg/m^2 IV), Dose 4): 2.2 ± 1 µM
Cmax ([1]; human, iv, 60 mg/m2, Cmax, 150 mg/day, Panel 2 (CT, docetaxel 60 mg/m^2 IV), Dose 1): 3.5 ± 2 µM
Cmax ([1]; human, iv, 60 mg/m2, Cmax, 150 mg/day, Panel 2 (CT, docetaxel 60 mg/m^2 IV), Dose 4): 3.2 ± 1.7 µM
Cmax ([1]; human, iv, 60 mg/m2, Cmax, 225 mg/day, Panel 2 (CT, docetaxel 60 mg/m^2 IV), Dose 1): 5 ± 0.8 µM
Cmax ([1]; human, iv, 60 mg/m2, Cmax, 225 mg/day, Panel 2 (CT, docetaxel 60 mg/m^2 IV), Dose 4): 5.3 ± 1.7 µM
Tmax ([1]; human, iv, 60 mg/m2, Tmax, 100 mg/day, Panel 2 (CT, docetaxel 60 mg/m^2 IV), Dose 1, median (range)): 2 h
Tmax ([1]; human, iv, 60 mg/m2, Tmax, 100 mg/day, Panel 2 (CT, docetaxel 60 mg/m^2 IV), Dose 4, median (range)): 4 h
Tmax ([1]; human, iv, 60 mg/m2, Tmax, 150 mg/day, Panel 2 (CT, docetaxel 60 mg/m^2 IV), Dose 1, median (range)): 3.5 h
Tmax ([1]; human, iv, 60 mg/m2, Tmax, 150 mg/day, Panel 2 (CT, docetaxel 60 mg/m^2 IV), Dose 4, median (range)): 5 h
Tmax ([1]; human, iv, 60 mg/m2, Tmax, 225 mg/day, Panel 2 (CT, docetaxel 60 mg/m^2 IV), Dose 1, median (range)): 2 h
Tmax ([1]; human, iv, 60 mg/m2, Tmax, 225 mg/day, Panel 2 (CT, docetaxel 60 mg/m^2 IV), Dose 4, median (range)): 3 h
half-life ([1]; human, iv, 60 mg/m2, t1/2, 100 mg/day, Panel 2 (CT, docetaxel 60 mg/m^2 IV), Dose 4): 13.5 ± 10.6 h
half-life ([1]; human, iv, 60 mg/m2, t1/2, 150 mg/day, Panel 2 (CT, docetaxel 60 mg/m^2 IV), Dose 4): 10.1 ± 5 h
half-life ([1]; human, iv, 60 mg/m2, t1/2, 225 mg/day, Panel 2 (CT, docetaxel 60 mg/m^2 IV), Dose 4): 9.2 ± 5.1 h
concentration at 12 h ([1]; human, iv, 100 mg/day, Panel 2 (CT, docetaxel 60 mg/m^2 IV), Dose 1): 0.15 ± 0.12 µM
concentration at 12 h ([1]; human, iv, 100 mg/day, Panel 2 (CT, docetaxel 60 mg/m^2 IV), Dose 4): 0.21 ± 0.1 µM
concentration at 12 h ([1]; human, iv, 150 mg/day, Panel 2 (CT, docetaxel 60 mg/m^2 IV), Dose 1): 0.33 ± 0.22 µM
concentration at 12 h ([1]; human, iv, 150 mg/day, Panel 2 (CT, docetaxel 60 mg/m^2 IV), Dose 4): 0.51 ± 0.37 µM
concentration at 12 h ([1]; human, iv, 225 mg/day, Panel 2 (CT, docetaxel 60 mg/m^2 IV), Dose 1): 0.46 ± 0.26 µM
concentration at 12 h ([1]; human, iv, 225 mg/day, Panel 2 (CT, docetaxel 60 mg/m^2 IV), Dose 4): 0.66 ± 0.62 µM
AUC(0-t) ([1]; human, oral, 200 mg/day, AUC0-12h, Panel 1 (MT), Dose 1): 17.5 ± 5.6 µM·h
AUC(0-t) ([1]; human, oral, 200 mg/day, AUC0-12h, Panel 1 (MT), Dose 4): 31.2 ± 16.3 µM·h
concentration at 12 h ([1]; human, oral, 200 mg/day, Panel 1 (MT), Dose 1): 0.35 ± 0.05 µM
concentration at 12 h ([1]; human, oral, 200 mg/day, Panel 1 (MT), Dose 4): 1.92 ± 1.91 µM
Cmax ([1]; human, oral, 200 mg/day, Cmax, Panel 1 (MT), Dose 1): 3.9 ± 0.7 µM
Cmax ([1]; human, oral, 200 mg/day, Cmax, Panel 1 (MT), Dose 4): 4.8 ± 1 µM
Tmax ([1]; human, oral, 200 mg/day, Tmax, Panel 1 (MT), Dose 1, median (range)): 4 h
Tmax ([1]; human, oral, 200 mg/day, Tmax, Panel 1 (MT), Dose 4, median (range)): 4 h
half-life ([1]; human, oral, 200 mg/day, t1/2, 200 mg/day, Panel 1 (MT), Dose 4): 9.3 ± 1.2 h
AUC(0-t) ([1]; human, oral, 400 mg/day, AUC0-12h, Panel 1 (MT), Dose 1): 27 ± 12.2 µM·h
AUC(0-t) ([1]; human, oral, 400 mg/day, AUC0-12h, Panel 1 (MT), Dose 4): 75.7 ± 46.2 µM·h
concentration at 12 h ([1]; human, oral, 400 mg/day, Panel 1 (MT), Dose 1): 0.25 ± 0.13 µM
concentration at 12 h ([1]; human, oral, 400 mg/day, Panel 1 (MT), Dose 4): 2.02 ± 1.52 µM
Cmax ([1]; human, oral, 400 mg/day, Cmax, Panel 1 (MT), Dose 1): 6.7 ± 2.4 µM
Cmax ([1]; human, oral, 400 mg/day, Cmax, Panel 1 (MT), Dose 4): 11 ± 5.3 µM
Tmax ([1]; human, oral, 400 mg/day, Tmax, Panel 1 (MT), Dose 1, median (range)): 2 h
Tmax ([1]; human, oral, 400 mg/day, Tmax, Panel 1 (MT), Dose 4, median (range)): 6 h
half-life ([1]; human, oral, 400 mg/day, t1/2, 400 mg/day, Panel 1 (MT), Dose 4): 8.7 ± 6.7 h
AUC(0-t) ([1]; human, oral, 800 mg/day, AUC0-12h, Panel 1 (MT), Dose 1): 69 ± 41.9 µM·h
AUC(0-t) ([1]; human, oral, 800 mg/day, AUC0-12h, Panel 1 (MT), Dose 4): 95.5 ± 44.9 µM·h
concentration at 12 h ([1]; human, oral, 800 mg/day, Panel 1 (MT), Dose 1): 1.68 ± 1.91 µM
concentration at 12 h ([1]; human, oral, 800 mg/day, Panel 1 (MT), Dose 4): 4.53 ± 2.68 µM
Cmax ([1]; human, oral, 800 mg/day, Cmax, Panel 1 (MT), Dose 1): 19.5 ± 5.5 µM
Cmax ([1]; human, oral, 800 mg/day, Cmax, Panel 1 (MT), Dose 4): 20 ± 11 µM
Tmax ([1]; human, oral, 800 mg/day, Tmax, Panel 1 (MT), Dose 1, median (range)): 1 h
Tmax ([1]; human, oral, 800 mg/day, Tmax, Panel 1 (MT), Dose 4, median (range)): 1 h
half-life ([1]; human, oral, 800 mg/day, t1/2, 800 mg/day, Panel 1 (MT), Dose 4): 11.1 ± 1.1 h
AUC(0-t) ([1]; human, oral, 1200 mg/day, AUC0-12h, Panel 1 (MT), Dose 1): 96.6 ± 45.6 µM·h
AUC(0-t) ([1]; human, oral, 1200 mg/day, AUC0-12h, Panel 1 (MT), Dose 4): 116 ± 61.4 µM·h
concentration at 12 h ([1]; human, oral, 1200 mg/day, Panel 1 (MT), Dose 1): 2.12 ± 2.09 µM
concentration at 12 h ([1]; human, oral, 1200 mg/day, Panel 1 (MT), Dose 4): 3.31 ± 0.53 µM
Cmax ([1]; human, oral, 1200 mg/day, Cmax, Panel 1 (MT), Dose 1): 22.3 ± 12.7 µM
Cmax ([1]; human, oral, 1200 mg/day, Cmax, Panel 1 (MT), Dose 4): 25 ± 9.4 µM
Tmax ([1]; human, oral, 1200 mg/day, Tmax, Panel 1 (MT), Dose 1, median (range)): 2 h
Tmax ([1]; human, oral, 1200 mg/day, Tmax, Panel 1 (MT), Dose 4, median (range)): 3 h
half-life ([1]; human, oral, 1200 mg/day, t1/2, 1200 mg/day, Panel 1 (MT), Dose 4): 8.3 ± 3.3 h
AUC(0-t) ([1]; human, oral, 1500 mg/day, AUC0-12h, Panel 1 (MT), Dose 1): 83.2 ± 50.8 µM·h
AUC(0-t) ([1]; human, oral, 1500 mg/day, AUC0-12h, Panel 1 (MT), Dose 4): 131 ± 53.2 µM·h
concentration at 12 h ([1]; human, oral, 1500 mg/day, Panel 1 (MT), Dose 1): 1.04 ± 0.4 µM
concentration at 12 h ([1]; human, oral, 1500 mg/day, Panel 1 (MT), Dose 4): 2.8 ± 1.26 µM
Cmax ([1]; human, oral, 1500 mg/day, Cmax, Panel 1 (MT), Dose 1): 20.8 ± 10.6 µM
Cmax ([1]; human, oral, 1500 mg/day, Cmax, Panel 1 (MT), Dose 4): 28.9 ± 13.6 µM
Tmax ([1]; human, oral, 1500 mg/day, Tmax, Panel 1 (MT), Dose 1, median (range)): 2 h
Tmax ([1]; human, oral, 1500 mg/day, Tmax, Panel 1 (MT), Dose 4, median (range)): 2 h
half-life ([1]; human, oral, 1500 mg/day, t1/2, 1500 mg/day, Panel 1 (MT), Dose 4): 11.4 ± 2 h
AUC(0-t) ([1]; human, oral, 1800 mg/day, AUC0-12h, Panel 1 (MT), Dose 1): 101 ± 39.3 µM·h
AUC(0-t) ([1]; human, oral, 1800 mg/day, AUC0-12h, Panel 1 (MT), Dose 4): 234 ± 62.7 µM·h
concentration at 12 h ([1]; human, oral, 1800 mg/day, Panel 1 (MT), Dose 1): 4.78 ± 4.64 µM
concentration at 12 h ([1]; human, oral, 1800 mg/day, Panel 1 (MT), Dose 4): 6.85 ± 3.96 µM
Cmax ([1]; human, oral, 1800 mg/day, Cmax, Panel 1 (MT), Dose 1): 24.8 ± 9.6 µM
Cmax ([1]; human, oral, 1800 mg/day, Cmax, Panel 1 (MT), Dose 4): 50.2 ± 11.4 µM
Tmax ([1]; human, oral, 1800 mg/day, Tmax, Panel 1 (MT), Dose 1, median (range)): 2 h
Tmax ([1]; human, oral, 1800 mg/day, Tmax, Panel 1 (MT), Dose 4, median (range)): 3 h
half-life ([1]; human, oral, 1800 mg/day, t1/2, 1800 mg/day, Panel 1 (MT), Dose 4): 6.6 ± 0.6 h
Tmax ([1]; human, oral, Median Tmax, following the first dose, across dose levels): 1 to 4 h
Tmax ([1]; human, oral, Median Tmax, following the fourth dose, across dose levels): 1 to 6 h
half-life ([1]; human, oral, mean t1/2, range across dose levels, across both panels): 6.6 to 13.5 h
half-life ([1]; human, oral, t1/2 range (variable), following Dose 4): 5 to 29 h
IC50 [2]: 0.064 nM
single-agent activity [3]: modest single-agent activity
